Assay outcomes (PubChem BioAssay)
Hits are enriched below; roughly 5.9% of the tested compounds scored in any of these assays.
KDM4C inh = blocks human GASC-1 (KDM4C) demethylase activity; Q9H3R0; GST-KDM4C 2-372, H3K9me3 peptide, LANCE TR-FRET; actives 0.15% (n = 96,000); AID 720574; inhibition, % at 12.5 µM;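 active means mean replicate inhibition above about 25%, with at least 55% of replicates also reaching it, limit read from the data, passing the limit was not always enough; inconclusive means only one of those two conditions met; inactive means neither condition met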
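System: N-terminal GST-fused human GASC-1 (KDM4C) fragment, residues 2-372 / Amount: 10 nM GST-KDM4C in enzyme reaction / Also added: H3K9me3 peptide with Fe(II)/2OG / Times: 30 min demethylation and 1 h detection at room temperature / Signal: LANCE TR-FRET / Read-out basis: Fall in 671/618 emission ratio as inhibition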
Pf Dd2 growth = blocks growth of Plasmodium falciparum Dd2 parasites | activity change, % at 10 µM | actives 2.3% (n = 94,000) | P. falciparum Dd2 growth, SYBR Green, 72 h; hits give low values; in the data active means activity change below about -80%; inconclusive means no clear call, values can overlap the other calls
IDH1 R132H inh = blocks human IDH1 R132H reductase activity; O75874; diaphorase/resazurin fluorescence, 60 min; inhibition, % at 10 µM; actives 0.18% (n = 70,000); in the data active means inhibition above about 34%; inconclusive means no clear call, values can overlap the other calls; inactive means below about 11%;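 further: 0% = DMSO and 100% = no enzyme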
Target sequence (O75874 whole entry R132H): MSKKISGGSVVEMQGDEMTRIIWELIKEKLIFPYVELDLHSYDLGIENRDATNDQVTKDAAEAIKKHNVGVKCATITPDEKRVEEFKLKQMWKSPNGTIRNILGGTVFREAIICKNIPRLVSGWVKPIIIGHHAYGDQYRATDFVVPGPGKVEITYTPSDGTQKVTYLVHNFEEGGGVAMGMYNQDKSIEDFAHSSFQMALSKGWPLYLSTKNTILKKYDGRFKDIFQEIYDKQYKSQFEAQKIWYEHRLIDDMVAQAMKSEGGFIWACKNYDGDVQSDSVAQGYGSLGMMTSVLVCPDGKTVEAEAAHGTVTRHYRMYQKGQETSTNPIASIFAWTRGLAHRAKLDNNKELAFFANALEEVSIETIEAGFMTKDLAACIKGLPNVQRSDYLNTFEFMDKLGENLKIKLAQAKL
T cruzi growth-1 = inhibitors of T. cruzi proliferation; T. cruzi beta-gal in NIH3T3, GalScreen luminescence, 90 h; inhibition, % at 8.34 µM; actives 5.9% (n = 77,000);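 active means mean inhibition above about 93%, with at least 55% of replicates each passing it, limit read from the data, passing the limit was not always enough; inconclusive means only one of those two conditions holds; inactive means neither condition holds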
T cruzi growth-2 = Trypanosoma cruzi proliferation inhibition. inhibition, % at 8.35 µM. shares compounds with T cruzi growth-1. actives 72% (n = 5,600). T. cruzi beta-gal in NIH3T3, GalScreen luminescence, 90 h;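 active means mean replicate inhibition above about 95% and at least 55% of replicates individually reaching it, limit read from the data; inconclusive means only one of the two criteria is met; inactive means neither criterion is met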
T cruzi growth-3 = inhibitors of T. cruzi proliferation; shares compounds with T cruzi growth-1; T. cruzi beta-gal in NIH3T3, GalScreen luminescence, 90 h; inhibition, % at 2.09 µM; actives 21% (n = 5,600); AID 651740;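 active means mean inhibition above about 95%, with at least 55% of replicates also reaching it, limit read from the data; inconclusive means meets just one of the two conditions; inactive means meets neither condition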;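 further: plate controls were neutral control median for no effect and positive control median for full effect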
3T3 cytotox = cytotoxicity in mouse NIH/3T3 fibroblasts; shares compounds with T cruzi growth-1; NIH/3T3 viability, CellTiter-Glo ATP luminescence, 90 h; cytotoxicity (signal decrease), % at 8.35 µM; actives 14% (n = 5,600); AID 651742;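 active means mean signal decrease across replicates above about 35% based on untreated-well scatter, with enough replicates individually passing, limit read from the data; inconclusive means no rule stated though some were filed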;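 further: 0% = median of neutral control wells and 100% = median of positive control wells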
NIH3T3 tox 2 = kills mouse NIH/3T3 fibroblasts; shares compounds with T cruzi growth-1; NIH/3T3 viability, CellTiter-Glo ATP luminescence, 90 h; inhibition, % at 24.9 µM; actives 56% (n = 5,600);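 active means mean loss of cell viability signal at or above a set limit, and enough replicates individually reaching it; inconclusive means meets only the mean limit or only the replicate share; inactive means meets neither condition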;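 further: 0% = median of neutral control wells and 100% = median of positive control wells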
An asterisk follows results filed as active.

How did CCCN1[C@@H]2c3ccc(-c4ccccc4F)c(=O)n3C[C@@H]2[C@@H](CO)[C@@H]1C(=O)NCC do in these assays?
KDM4C inh: 2; Pf Dd2 growth: 8; T cruzi growth-1: 98*; T cruzi growth-2: 21; T cruzi growth-3: -15; 3T3 cytotox: 4; NIH3T3 tox 2: -6

What do the screens show for `C[C@H](CO)N1C[C@H](C)[C@H](CN(C)Cc2ccncc2)OCCCC[C@H](C)Oc2ccc(NC(=O)NC3CCCCC3)cc2C1=O`?
KDM4C inh: 1; Pf Dd2 growth: 20; T cruzi growth-1: 97*; T cruzi growth-2: 106*; T cruzi growth-3: 31; 3T3 cytotox: 1; NIH3T3 tox 2: 13

How did COc1ccc(C#Cc2ccc([C@H]3[C@@H](CO)N4CCCCN(C(=O)Nc5ccccc5F)C[C@@H]34)cc2)cc1 do in these assays?
KDM4C inh: -2; Pf Dd2 growth: -79; T cruzi growth-1: 140*; T cruzi growth-2: inconclusive; T cruzi growth-3: 114*; 3T3 cytotox: inconclusive; NIH3T3 tox 2: 40*

What do the screens show for `O=C(COc1cc(O)c2c(=O)c3ccccc3oc2c1)c1ccc(Br)cc1`?
IDH1 R132H inh: 0

Results for O=C(C[C@H]1CC[C@@H]2[C@H](COC[C@H](O)CN2Cc2ccc3c(c2)OCO3)O1)Nc1ccccc1 ?
KDM4C inh: 2; Pf Dd2 growth: -2; T cruzi growth-1: 50

Results for C[C@H]1CCCCO[C@H](CN(C)C(=O)C2CCCCC2)[C@@H](C)CN([C@@H](C)CO)C(=O)c2cc(NC(=O)Nc3cccc4ccccc34)ccc2O1 ?
KDM4C inh: -3; Pf Dd2 growth: -75; T cruzi growth-1: inconclusive; T cruzi growth-2: 98*; T cruzi growth-3: 104*; 3T3 cytotox: 9; NIH3T3 tox 2: 29

What do the screens show for `COc1cccc(-c2ccc3c(c2)O[C@@H](CN(C)C(=O)C2CC2)[C@H](C)CN([C@H](C)CO)S3(=O)=O)c1`?
KDM4C inh: 0; Pf Dd2 growth: -31; T cruzi growth-1: 71

Results for CCOC(=O)c1ccc(NC(=O)CSc2nc3sc4c(c3c(=O)[nH]2)CCCC4)cc1 ?
IDH1 R132H inh: -1

What do the screens show for `COc1ccc(C)cc1S(=O)(=O)N(C)CC(=O)Nc1cccc(SC)c1`?
IDH1 R132H inh: 0

How did CC(=O)N(C)C[C@@H]1Oc2cc(-c3cccnc3)ccc2S(=O)(=O)N([C@H](C)CO)C[C@@H]1C do in these assays?
KDM4C inh: 1; Pf Dd2 growth: 24; IDH1 R132H inh: 0; T cruzi growth-1: -120

Results for O=S1(=O)N=C(N(CCO)c2ccc(Cl)cc2)c2ccccc21 ?
IDH1 R132H inh: 0

How did C[C@H](CO)N1C[C@H](C)[C@@H](CN(C)C(=O)Nc2ccc3c(c2)OCO3)Oc2cc(C#Cc3ccccc3)ccc2S1(=O)=O do in these assays?
KDM4C inh: -2; Pf Dd2 growth: -71; IDH1 R132H inh: 1; T cruzi growth-1: 131*; T cruzi growth-2: 104*; T cruzi growth-3: 71; 3T3 cytotox: 4; NIH3T3 tox 2: 13

How did N#C[C@H]1[C@@H](c2ccc(C3=CCCCC3)cc2)[C@@H](CO)N1S(=O)(=O)c1cccc(F)c1 do in these assays?
KDM4C inh: -2; Pf Dd2 growth: -15; T cruzi growth-1: 105*; T cruzi growth-2: 101*; T cruzi growth-3: 86; 3T3 cytotox: 45*; NIH3T3 tox 2: 65*

How did COc1cccc(-c2ccc3c(c2)[C@H]2[C@H](CCN2S(=O)(=O)c2ccc(F)cc2)[C@H](CO)N3C)c1 do in these assays?
KDM4C inh: -1; Pf Dd2 growth: 8; T cruzi growth-1: 101*; T cruzi growth-2: 103*; T cruzi growth-3: 100*; 3T3 cytotox: 32; NIH3T3 tox 2: 6

How did C[C@@H]1CN([C@@H](C)CO)S(=O)(=O)c2ccc(-c3cccnc3)cc2O[C@@H]1CN(C)C do in these assays?
KDM4C inh: 1; Pf Dd2 growth: 24; IDH1 R132H inh: -2; T cruzi growth-1: inconclusive; T cruzi growth-2: 97*; T cruzi growth-3: 92; 3T3 cytotox: 8; NIH3T3 tox 2: 10

How did COc1ccc(C(=O)O)cc1NC(=S)NC(=O)COc1ccc(Br)cc1 do in these assays?
IDH1 R132H inh: 0

How did COc1ccccc1S(=O)(=O)N(C)C[C@H]1Oc2cc(C#CCC3CCCC3)ccc2S(=O)(=O)N([C@@H](C)CO)C[C@@H]1C do in these assays?
KDM4C inh: 14; Pf Dd2 growth: -55; IDH1 R132H inh: 0

What do the screens show for `COc1ccc(S(=O)(=O)N(C)C[C@@H]2OCCCC[C@@H](C)Oc3ccc(NC(=O)NC4CCCCC4)cc3C(=O)N([C@@H](C)CO)C[C@@H]2C)cc1`?
KDM4C inh: 0; Pf Dd2 growth: inconclusive; IDH1 R132H inh: -2; T cruzi growth-1: 86

How did Cc1cccc(-c2ccc([C@H]3[C@@H](CO)N4CCCCN(CCC(F)(F)F)C[C@@H]34)cc2)c1 do in these assays?
KDM4C inh: 1; Pf Dd2 growth: -36; T cruzi growth-1: inconclusive; T cruzi growth-2: 94; T cruzi growth-3: 84; 3T3 cytotox: 45*; NIH3T3 tox 2: 105*

What do the screens show for `Cc1ccc(S(=O)(=O)N(C)C[C@@H]2Oc3cc(C#Cc4ccccc4)ccc3S(=O)(=O)N([C@@H](C)CO)C[C@@H]2C)cc1`?
KDM4C inh: -1; Pf Dd2 growth: -39; IDH1 R132H inh: 0

What do the screens show for `Cc1cc([N+](=O)[O-])ccc1NC(=O)CSc1nnc(-c2ccccc2)o1`?
IDH1 R132H inh: 0

Results for O=C(C[C@@H]1CC[C@@H]2[C@H](COC[C@@H](O)CN2Cc2ccc(Oc3ccccc3)cc2)O1)N1CCN(c2ccccc2)CC1 ?
KDM4C inh: -1; Pf Dd2 growth: -71; T cruzi growth-1: 96*; T cruzi growth-2: 98*; T cruzi growth-3: 67; 3T3 cytotox: 11; NIH3T3 tox 2: 32*

How did COc1cccc(-c2ccc([C@H]3[C@H](CO)N4CCCCN(C(=O)NC(C)C)C[C@@H]34)cc2)c1 do in these assays?
KDM4C inh: -1; Pf Dd2 growth: 23; T cruzi growth-1: 108*; T cruzi growth-2: 110*; T cruzi growth-3: 81; 3T3 cytotox: 37*; NIH3T3 tox 2: 31*

How did C[C@H]1CCCCO[C@H](CN(C)C(=O)c2ccncc2)[C@@H](C)CN([C@@H](C)CO)C(=O)c2cc(NC(=O)c3ccccc3)ccc2O1 do in these assays?
KDM4C inh: 0; Pf Dd2 growth: -7; T cruzi growth-1: 100*; T cruzi growth-2: 51; T cruzi growth-3: 11; 3T3 cytotox: -4; NIH3T3 tox 2: -8
